Test results from ChEMBL document CHEMBL1123734, “Resolution, absolute stereochemistry, and enantioselective activity of nomifensine and hexahydro-1H-indeno[1,2-b]pyridines” (J Med Chem, 1987).
Values joined by “and” are separate entries in the source; they are usually repeats but may differ in a detail not shown here. Equal values may be shown once.

Columns and labels:
[1] = tested on: Mus musculus; experiment: Antidepressant potential was assessed by the prevention of tetrabenazine-induced ptosis in mice by intraperitoneal administration; Inactive; format: functional; conditions: ip
[2] = tested on: Mus musculus; experiment: (§1) Lethal dose (toxicity) was determined by intraperitoneal administration in mice; format: organism-based; conditions: in vivo, ip
Outline: (§2)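 Male NMRI mice (SPF-71, KF), 20-30 g, randomly assigned to groups of 10. Compounds were dissolved in 1% methylcellulose and given intraperitoneally at 10 mL/kg body weight.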

[3] = tested on: Mus musculus; experiment: Antidepressant potential was assessed by the prevention of tetrabenazine-induced ptosis in mice by intraperitoneal administration; format: functional
Outline: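 Male NMRI mice (SPF-71, KF), 20-30 g, randomly assigned to groups of 10. Compounds dissolved in 1% methylcellulose and given ip at 10 mL/kg body weight. Ptosis procedure follows an earlier cited method.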

[4] = tested on: Mus musculus; experiment: Antidepressant potential was assessed by the potentiation of yohimbine-induced toxicity in mice by intraperitoneal administration; Inactive; format: functional; conditions: ip
Outline: (§3)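 Male NMRI mice (SPF-71, KF), 20-30 g, were randomized into groups of 10. Compounds were dissolved in 1% methylcellulose, dosed at 10 mL/kg, and given ip 30 min before yohimbine hydrochloride (20 mg/kg sc). Deaths were counted after 18 h. ED50 was the dose at which 50% of animals died.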

[5] = tested on: Mus musculus; experiment: Antidepressant potential was assessed by the potentiation of yohimbine-induced toxicity in mice by intraperitoneal administration; format: functional; outline: as §3
[6] = species: Rattus norvegicus; experiment: In vitro inhibition of [14C]norepinephrine uptake into rat hypothalamus; format: functional, organism-based
[7] = species: Rattus norvegicus; experiment: In vitro inhibition of [3H]dopamine uptake into rat corpus striatum; format: functional, organism-based
[8] = (§4) Lethal dose (toxicity) was determined by intraperitoneal administration in mice.; format: organism-based; conditions: mouse, in vivo, ip; outline: as §2
[9] = species: Rattus norvegicus; experiment: In vitro inhibition of [3H]5-HT uptake into rat whole brain; format: functional, organism-based
[10] = as §1; format: organism-based; conditions: mouse, in vivo, ip; outline: as §2
[11] = tested on: Mus musculus; experiment: Antidepressant potential was assessed by the potentiation of yohimbine-induced toxicity in mice by intraperitoneal administration.; format: functional; outline: as §3
[12] = tested on: Mus musculus; experiment: as §4; format: organism-based; conditions: in vivo, ip; outline: as §2
[13] = tested on: Mus musculus; experiment: Antidepressant potential was assessed by the prevention of tetrabenazine-induced ptosis in mice by intraperitoneal administration.; format: functional
[14] = Mus musculus, ip, read-out: ED50

Compound	LD50 [2]	ED50 [5]	IC50 [6]	IC50 [7]	LD50 [10]	ED50 [11]	IC50 [9]	LD50 [12]	further results
CN1CCC[C@@H]2[C@@H](c3ccccc3)c3ccccc3[C@@H]21	72 mg/kg and 91 mg/kg	0.86 mg/kg	500 nM and 60 nM	300 nM					ED50 [1]: 10 mg/kg; ED50 [3]: 0.37 mg/kg; ED50 [4]: 5 mg/kg
Nc1ccc([C@H]2c3ccccc3[C@@H]3NCCC[C@H]23)cc1			5 nM and 15 nM	20 nM and 50 nM	78 mg/kg	0.07 mg/kg and 0.15 mg/kg			LD50 [8]: 43 mg/kg; IC50 ([9]; Rattus norvegicus, 1 h): > 10000 nM
CCCN1CCC[C@@H]2[C@@H](c3ccccc3)c3ccccc3[C@@H]21	35 mg/kg	1.2 mg/kg	36 nM and 200 nM	40 nM and 200 nM	39 mg/kg		> 10000 nM		ED50 [1]: 5 mg/kg; ED50 [3, 14]: 0.4 mg/kg; ED50 [4]: 5 mg/kg
CN1CCC[C@@H]2[C@@H](c3ccccc3)c3ccccc3[C@@H]21 (racemic)			120 nM	100 nM	46.7 mg/kg		10000 nM		ED50 [3, 14]: 0.4 mg/kg; ED50 [5, 14]: 1.3 mg/kg
Nc1ccc([C@H]2c3ccccc3[C@@H]3NCCC[C@H]23)cc1 (racemic)			18 nM	44 nM		0.06 mg/kg		37 mg/kg	ED50 [13]: 0.044 mg/kg
CCCN1CCC[C@@H]2[C@@H](c3ccccc3)c3ccccc3[C@@H]21 (racemic)	57 mg/kg	3.5 mg/kg	410 nM	110 nM			> 10000 nM		ED50 [3]: 0.8 mg/kg
CN1Cc2c(N)cccc2C(c2ccccc2)C1 (racemic) [NOMIFENSINE]						1.1 mg/kg		141 mg/kg	
CN1Cc2c(N)cccc2C(c2ccccc2)C1 (stereo in doubt; (+)) [NOMIFENSINE]						0.55 mg/kg		49.5 mg/kg	
CN1Cc2c(N)cccc2C(c2ccccc2)C1 (stereo in doubt; (-)) [NOMIFENSINE]						20.2 mg/kg		170 mg/kg	
